# Results as given in ChEMBL document CHEMBL4196192, “MEPicides: α,β-Unsaturated Fosmidomycin Analogues as DXR Inhibitors against Malaria” (J Med Chem, 2018).
# Active and inactive are the calls of the source. No cut-off for these calls is given here.
# Experiments:
# Plasmodium berghei [1] = assay: (§1) Antimalarial activity against luciferase-expressing Plasmodium berghei ANKA infected in Swiss Webster mouse assessed as reduction in parasitemia at 20 mg/kg, ip administered daily for 5 days starting from 2 days post infection by luciferase-luciferin based reporter assay; type: functional, organism-based
# Plasmodium falciparum [2] = assay: Growth inhibition of Plasmodium falciparum 3D7 asynchronous cultures by PicoGreen dye based assay; type: functional, organism-based
# [3] = target: T1, 1-deoxy-D-xylulose 5-phosphate reductoisomerase, apicoplastic (Plasmodium falciparum (isolate 3D7)) (UniProt Q8IKG4); assay: Inhibition of Plasmodium falciparum DXR assessed as reduction in NADPH oxidation at 100 uM in presence of DOXP by UV-visible spectrophotometry
# T1 sequence (whole entry): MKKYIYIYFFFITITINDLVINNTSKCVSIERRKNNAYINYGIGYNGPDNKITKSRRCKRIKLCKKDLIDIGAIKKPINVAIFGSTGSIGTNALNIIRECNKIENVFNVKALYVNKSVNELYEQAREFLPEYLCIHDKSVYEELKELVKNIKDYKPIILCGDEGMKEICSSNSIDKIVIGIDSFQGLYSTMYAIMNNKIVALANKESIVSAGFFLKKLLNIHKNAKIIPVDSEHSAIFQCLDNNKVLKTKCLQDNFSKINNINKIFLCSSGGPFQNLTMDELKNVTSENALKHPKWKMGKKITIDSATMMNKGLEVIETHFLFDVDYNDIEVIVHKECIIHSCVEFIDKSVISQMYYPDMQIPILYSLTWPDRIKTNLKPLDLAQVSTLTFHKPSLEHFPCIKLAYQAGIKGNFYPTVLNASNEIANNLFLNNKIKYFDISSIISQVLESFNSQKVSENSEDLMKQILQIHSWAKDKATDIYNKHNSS
# Procedure, shortened: (§2)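 Recombinant P. falciparum DXR (0.86 μM) in 100 mM Tris pH 7.8, 25 mM MgCl2, 150 μM NADPH, at 37 °C; inhibitor at a single 100 μM; reaction started with 144 μM DOXP; NADPH oxidation followed at 340 nm by UV-vis spectrophotometry; percent remaining activity; duplicate.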
# [4] = target: T2, 1-deoxy-D-xylulose 5-phosphate reductoisomerase, apicoplastic (Plasmodium falciparum (isolate 3D7), UniProt Q8IKG4); assay: Inhibition of Plasmodium falciparum DXR
# T2 sequence (Q8IKG4 whole entry): T1 sequence (whole entry)
# Procedure, shortened: (§3)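 Recombinant P. falciparum DXR (0.86 μM) in 100 mM Tris pH 7.8, 25 mM MgCl2 and 150 μM NADPH at 37 °C. Reaction started with 144 μM DOXP. NADPH oxidation followed at 340 nm by UV–visible spectrophotometry. Compounds were screened first at a single 100 μM concentration as percent remaining activity. Assays were run in duplicate.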
# [5] = target: T2, 1-deoxy-D-xylulose 5-phosphate reductoisomerase, apicoplastic; assay: Inhibition of Plasmodium falciparum DXR assessed as reduction in NADPH oxidation in presence of DOXP by UV-visible spectrophotometry; procedure, shortened: as §3
# Plasmodium falciparum [6] = assay: Growth inhibition of Plasmodium falciparum; type: functional, organism-based
# Plasmodium falciparum [7] = assay: Growth inhibition of Plasmodium falciparum containing had1 mutation at 0.01 to 100 uM by PicoGreen dye based assay; type: functional, organism-based
# HepG2 = assay: Cytotoxicity in human HepG2 cells; type: cell-based
# Plasmodium falciparum [8] = assay: Growth inhibition of Plasmodium falciparum containing had1 mutation expressing GFP-HAD1 by PicoGreen dye based assay; type: functional, organism-based
# Plasmodium falciparum [9] = assay: Growth inhibition of Plasmodium falciparum 3D7 asynchronous cultures at 0.01 to 100 uM incubated for 72 hrs in presence of excess IPP by PicoGreen dye based assay; type: functional, organism-based
# [10] = Half life in mouse liver microsomes; type: ADME, microsome
# [11] = Selectivity index, ratio of IC50 for cytotoxicity in human HepG2 cells to IC50 for growth inhibition of Plasmodium falciparum 3D7 asynchronous cultures; type: toxicity, cell-based; conditions: read-out: Ratio IC50
# [12] = Half life in mouse plasma; type: ADME, cell-free
# Plasmodium falciparum [13] = assay: Resistance index, ratio of IC50 for Plasmodium falciparum containing had1 mutation to IC50 for growth inhibition of wild type Plasmodium falciparum 3D7 asynchronous cultures; type: functional
# Plasmodium berghei [14] = assay: as §1, with “parasitemia by measuring reduction in luciferin signal intensity” for “parasitemia”, “50” for “20”, “assay relative to untreated control” for “assay”; type: functional, organism-based
# [15] = target: T1, 1-deoxy-D-xylulose 5-phosphate reductoisomerase, apicoplastic (Plasmodium falciparum (isolate 3D7)); assay: Inhibition of DXR in Plasmodium falciparum 3D7 assessed as reduction in CDP-ME levels at 5 times growth inhibitory IC50 incubated for 10 hrs by LC-MS/MS method
# [16] = target: T1, 1-deoxy-D-xylulose 5-phosphate reductoisomerase, apicoplastic (Plasmodium falciparum (isolate 3D7)); assay: Inhibition of DXR in Plasmodium falciparum 3D7 assessed as reduction in MEP levels at 5 times growth inhibitory IC50 incubated for 10 hrs by LC-MS/MS method
# Plasmodium falciparum [17] = assay: Effect on DXR protein level in Plasmodium falciparum 3D7 at 5 times growth inhibitory IC50 incubated for 10 hrs by LC-MS/MS method; type: organism-based
# Mus musculus [18] = assay: Toxicity in luciferase-expressing Plasmodium berghei ANKA infected Swiss Webster mouse assessed as induction of adverse events at 50 mg/kg, ip administered daily for 5 days starting from 2 days post infection; type: organism-based; conditions: in vivo
# Procedure, shortened: (§4)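 Female Swiss Webster mice (25–30 g) infected ip with 10^3 luciferase-expressing P. berghei, then given ip doses daily for 5 days from day 2 in 2% methylcellulose/0.5% Tween 80 vehicle, groups of five; mice observed for adverse effects over the dosing period.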
# [19] = target: T1, 1-deoxy-D-xylulose 5-phosphate reductoisomerase, apicoplastic (Plasmodium falciparum (isolate 3D7)); assay: Inhibition of DXR in Plasmodium falciparum 3D7 assessed as reduction in MEcPP levels at 5 times growth inhibitory IC50 incubated for 10 hrs by LC-MS/MS method
# Plasmodium berghei [20] = assay: as §1, with “parasitemia by measuring reduction in luciferin signal intensity” for “parasitemia”, “assay relative to untreated control” for “assay”; type: functional
# Mus musculus [21] = assay: Toxicity in luciferase-expressing Plasmodium berghei ANKA infected Swiss Webster mouse assessed as induction of adverse events at 20 mg/kg, ip administered daily for 5 days starting from 2 days post infection; type: organism-based; conditions: in vivo; procedure, shortened: as §4
# [22] = target: T1, 1-deoxy-D-xylulose 5-phosphate reductoisomerase, apicoplastic (Plasmodium falciparum (isolate 3D7)); assay: Inhibition of Plasmodium falciparum DXR assessed as remaining enzyme activity by measuring NADPH oxidation at 100 uM in presence of DOXP by UV-visible spectrophotometry; procedure, shortened: as §2
smiles,measurement,setting,value
CCN(CC)CCCC(C)Nc1ccnc2cc(Cl)ccc12 (configuration not stated),Activity,Plasmodium berghei [1],Active
CC(=O)N(O)C/C=C/P(=O)(OCOC(=O)C(C)(C)C)OCOC(=O)C(C)(C)C,IC50,Plasmodium falciparum [2],18 nM
COC(=O)N(O)C/C=C/P(=O)(O)O,inhibition,[3],> 75%
same,IC50,Plasmodium falciparum [2],28600 nM
CC(=O)N(C/C=C/P(=O)(OCOC(=O)C(C)(C)C)OCOC(=O)C(C)(C)C)OCc1ccc2ccccc2c1,IC50,Plasmodium falciparum [2],50500 nM
CC(=O)N(C/C=C/P(=O)(OCOC(=O)C(C)(C)C)OCOC(=O)C(C)(C)C)OCc1ccc(C(C)C)cc1,IC50,Plasmodium falciparum [2],55200 nM
CC(C)(C)C(=O)OCOP(=O)(/C=C/CN(O)C(=O)C(F)(F)F)OCOC(=O)C(C)(C)C,IC50,Plasmodium falciparum [2],14300 nM
CC(=O)N(O)CCCP(=O)(O)O,inhibition,[3],> 75%
same,IC50,[4],24 nM
same,IC50,[5],23 nM
same,IC50,Plasmodium falciparum [6],90 to 350 nM
same,IC50,Plasmodium falciparum [2],511 nM
CC(=O)N(C/C=C/P(=O)(O)O)OCc1ccc(C(C)C)cc1,inhibition,[3],> 75%
same,growth inhibition (GI),Plasmodium falciparum [7],inactive
same,IC50,Plasmodium falciparum [2],1100 nM
CC(=O)N(CCCP(=O)(OCOC(=O)C(C)(C)C)OCOC(=O)C(C)(C)C)OCc1ccc2ccccc2c1,IC50,Plasmodium falciparum [6],33200 nM
CC(=O)N(O)C/C=C/P(=O)(O)O,inhibition,[3],> 75%
same,IC50,[5],206 nM
same,IC50,Plasmodium falciparum [2],202 nM
O=CN(O)C/C=C/P(=O)([O-])O.[Na+],IC50,HepG2,> 50000 nM
same,growth inhibition (GI),Plasmodium falciparum [8],Active
same,inhibition,[3],> 75%
same,growth inhibition (GI),Plasmodium falciparum [9],inactive
same,t1/2,[10],> 1 h
same,selectivity ratio,[11],2630
same,t1/2,[12],> 2 h
same,Ratio IC50,Plasmodium falciparum [13],3.4
same,IC50,Plasmodium falciparum [2],19 nM
CC(C)(C)C(=O)OCOP(=O)(/C=C/CN(O)C=O)OCOC(=O)C(C)(C)C,IC50,HepG2,> 50000 nM
same,Activity,Plasmodium berghei [14],Active
same,growth inhibition (GI),Plasmodium falciparum [8],Active
same,growth inhibition (GI),Plasmodium falciparum [9],inactive
same,inhibition,[15],Active
same,inhibition,[16],Active
same,Activity,Plasmodium falciparum [17],Non-Toxic
same,Activity,Mus musculus [18],Non-Toxic
same,t1/2,[12],< 0.083 h
same,inhibition,[19],Active
same,log(activity),Plasmodium berghei [20],3
same,Activity,Mus musculus [21],Non-Toxic
same,IC50,Plasmodium falciparum [2],13 nM
COC(=O)N(O)C/C=C/P(=O)(OCOC(=O)C(C)(C)C)OCOC(=O)C(C)(C)C,IC50,Plasmodium falciparum [2],23700 nM
CC(=O)N(C/C=C/P(=O)(O)O)OC(C)c1ccccc1 (configuration not stated),inhibition,[3],> 75%
same,IC50,Plasmodium falciparum [2],1200 nM
C[C@@H]1CC[C@H]2[C@@H](C)C(=O)O[C@@H]3O[C@@]4(C)CC[C@@H]1[C@]32OO4 [ARTEMISININ],IC50,Plasmodium falciparum [2],10.4 nM
CC(=O)N(C/C=C/P(=O)(O)O)OCc1ccc(-c2ccccc2)cc1,inhibition,[3],> 75%
same,IC50,Plasmodium falciparum [2],2300 nM
O=CN(O)CCCP(=O)(O)O [FOSMIDOMYCIN SODIUM],inhibition,[3],> 75%
same,IC50,Plasmodium falciparum [6],90 to 350 nM
same,IC50,Plasmodium falciparum [2],1090 nM
CC(=O)N(C/C=C/P(=O)(O)O)OCc1ccc2ccccc2c1,inhibition,[3],> 75%
same,Activity,[22],25%
same,IC50,Plasmodium falciparum [2],26100 nM
CC(=O)N(C/C=C/P(=O)(OCOC(=O)C(C)(C)C)OCOC(=O)C(C)(C)C)OCc1ccc(-c2ccccc2)cc1,IC50,Plasmodium falciparum [2],44100 nM
O=C(N(O)C/C=C/P(=O)(O)O)C(F)(F)F,inhibition,[3],> 75%
same,Activity,[22],37%
same,IC50,Plasmodium falciparum [2],113000 nM
